The source made the active and inactive calls. No cut-off for these calls is given here.
Tests used:
Rattus norvegicus [1] = test: Antidiabetic activity in hyperglycemic normal Wistar rat assessed as reduction of serum glucose level at 10 mg/kg, po up to 180 mins by glucose oxidase method; assay type: functional, organism-based; set-up: dose 10 mg/kg
In short: (§1)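 Male Wistar rats (180–210 g), fasted 16 h, given glucose 4 g/kg (8.9 M) plus compound 10 mg/kg in corn oil by oral gavage (0.5 mL); vehicle-treated and glucose-only controls. Tail-vein blood centrifuged, serum glucose by glucose oxidase before and at 15, 30, 60, 180 min. Lowering expressed versus hyperglycemic control; mean ± S.E.M., n = 8.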

Rattus norvegicus [2] = test: Antidiabetic activity in hyperglycemic normal Wistar rat assessed as reduction of serum glucose level at 10 mg/kg, po after 15 mins by glucose oxidase method relative to control; assay type: functional; set-up: scale not given: the % may be the effect or the level left; in short: as §1
Rattus norvegicus [3] = test: Antidiabetic activity in hyperglycemic normal Wistar rat assessed as reduction of serum glucose level at 10 mg/kg, po after 30 mins by glucose oxidase method relative to control; assay type: functional; set-up: scale not given: the % may be the effect or the level left; in short: as §1
Rattus norvegicus [4] = test: Antidiabetic activity in hyperglycemic normal Wistar rat assessed as reduction of serum glucose level at 10 mg/kg, po after 60 mins by glucose oxidase method relative to control; assay type: functional; set-up: scale not given: the % may be the effect or the level left; in short: as §1
Rattus norvegicus [5] = test: Antidiabetic activity in hyperglycemic normal Wistar rat assessed as potentiation of glucose-induced serum insulin level at 10 mg/kg, po after 60 mins by ELISA relative control; assay type: functional
In short: (§2)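 Male Wistar rats (180–210 g), fasted 16 h, orally loaded with glucose 4 g/kg plus compound 10 mg/kg in corn oil by gavage; euglycemic and hyperglycemic control groups. Serum insulin by rat insulin ELISA (range 0.2–10 ng/mL; intra/inter-assay CV 3.22/6.95), absorbance 450 nm against standard curve. Increase versus hyperglycemic control at matched times; mean ± SEM, n = 8.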

Rattus norvegicus [6] = test: Antidiabetic activity in hyperglycemic normal Wistar rat assessed as potentiation of glucose-induced serum insulin level at 10 mg/kg, po after 30 mins by ELISA relative control; assay type: functional; in short: as §2
Rattus norvegicus [7] = test: Antidiabetic activity in hyperglycemic normal Wistar rat assessed as potentiation of glucose-induced serum insulin level at 10 mg/kg, po by ELISA relative control; assay type: functional, organism-based; set-up: dose 10 mg/kg; in short: as §2

| SMILES | Activity (Rattus norvegicus [1]) | Activity (Rattus norvegicus [2]) [%] | Activity (Rattus norvegicus [3]) [%] | other results |
| --- | --- | --- | --- | --- |
| O=C(/C=C/c1ccc2ccccc2c1)c1ccc2ccccc2c1 | inactive |  |  |  |
| O=C(/C=C/c1ccc2ccccc2c1)c1ccccc1 | inactive |  |  |  |
| O=C(/C=C/c1cccc2ccccc12)c1cccc([N+](=O)[O-])c1 |  | 18 | 32 |  |
| O=C(/C=C/c1cccc2ccccc12)c1ccc([N+](=O)[O-])cc1 |  | 17 | 21 |  |
| O=C(/C=C/c1ccc2ccccc2c1)c1cccc([N+](=O)[O-])c1 |  | 24 | 25 | Activity (Rattus norvegicus [4]): 14% |
| O=C(/C=C/c1ccc2ccccc2c1)c1ccccc1[N+](=O)[O-] | inactive |  |  |  |
| O=C(/C=C/c1ccc2ccccc2c1)c1ccc([N+](=O)[O-])cc1 |  | 22 | 25 | Activity (Rattus norvegicus [5]): 104%; Activity (Rattus norvegicus [4]): 19%; Activity (Rattus norvegicus [6]): 27%; Activity (Rattus norvegicus [7]): Dose-dependent effect |
| O=C(/C=C/c1ccc([N+](=O)[O-])cc1)c1ccc2ccccc2c1 | inactive |  |  |  |
| O=C(/C=C/c1cccc([N+](=O)[O-])c1)c1ccc2ccccc2c1 | Active |  |  | Activity (Rattus norvegicus [5]): 88%; Activity (Rattus norvegicus [6]): 48%; Activity (Rattus norvegicus [7]): Dose-dependent effect |

Reference: ChEMBL document CHEMBL1157020, “Antihyperglycemic activity of naphthylchalcones” (2010)
